Experimental data collected from several papers.
Lines come from different studies, so protocols differ.
Target: Acetylcholinesterase (ACHE, Homo sapiens, UniProt P22303)
Mode: inhibitor

C#CCN(C)CCCCOCc1ccc(CN(C)c2c3c(nc4ccccc24)CCCC3)cc1  IC50 (enzyme activity; Ellman): 2.36 µM
O=C(NCCN1CCCCC1)c1cccc([N+](=O)[O-])c1  IC50 (enzyme activity; Ellman): 2 µM
C#CCN(C)CCCCOc1cccc(CN(C)c2c3c(nc4ccccc24)CCCC3)c1  IC50 (enzyme activity; Ellman): 6.09 µM
CCN(CC)c1ccc(C=NNC(=O)c2ccc(F)cc2)c(OS(=O)(=O)c2ccc(OC)cc2)c1  IC50 (enzyme activity; Ellman): 0.0837 µM
O=[N+]([O-])c1c[nH]c(-c2n[nH]c(=S)n2/N=C/c2ccc(Br)c(Br)c2)c1  IC50 (enzyme activity; Ellman): 27.1 µM
C#CCN(C)CCCCCCOc1cccc(CN(C)c2c3c(nc4ccccc24)CCCC3)c1  IC50 (enzyme activity; Ellman): 1.16 µM
O=[N+]([O-])c1c[nH]c(-c2n[nH]c(=S)n2/N=C/c2ccc(C(F)(F)F)cc2)c1  IC50 (enzyme activity; Ellman): 5.1 µM
O=C(NCCN1CCCCC1)c1ccc([N+](=O)[O-])cc1  IC50 (enzyme activity; Ellman): 2.4 µM
O=[N+]([O-])c1c[nH]c(-c2n[nH]c(=S)n2/N=C/c2ccc(Br)c(Cl)c2)c1  IC50 (enzyme activity; Ellman): 22.9 µM
C#CCN(C)CCOc1cccc(CN(C)c2c3c(nc4ccccc24)CCCC3)c1  IC50 (enzyme activity; Ellman): 4.21 µM
O=C(NCCN1CCCCC1)c1ccccc1[N+](=O)[O-]  IC50 (enzyme activity; Ellman): 19 µM
O=[N+]([O-])c1c[nH]c(-c2n[nH]c(=S)n2/N=C/c2cc(O)cc(F)c2)c1  IC50 (enzyme activity; Ellman): 8.8 µM
C#CCN(C)CCCCOCc1ccc(CN(C)c2c3c(nc4ccc(C)cc24)CCCC3)cc1  IC50 (enzyme activity; Ellman): 16.2 µM
COc1ccc(S(=O)(=O)Oc2ccc3ccccc3c2C=NNC(=O)c2ccc(F)cc2)cc1  IC50 (enzyme activity; Ellman): 0.114 µM
O=C(NCCN1CCCCC1)c1ccccc1F  IC50 (enzyme activity; Ellman): 0.013 µM
Cn1cc(-c2cc(C(=O)NN=Cc3ccccc3)no2)c2ccccc21  IC50 (enzyme activity): > 100 µM
C#CCN(C)CCCCCCCOc1cccc(CN(C)c2c3c(nc4ccccc24)CCCC3)c1  IC50 (enzyme activity; Ellman): 1.14 µM
O=[N+]([O-])c1c[nH]c(-c2n[nH]c(=S)n2/N=C/c2ccc(F)cc2O)c1  IC50 (enzyme activity; Ellman): 7.1 µM
Cn1cc(-c2cc(C(=O)NN=Cc3cccc([N+](=O)[O-])c3)no2)c2ccccc21  IC50 (enzyme activity): 45.6 µM
COc1ccc(S(=O)(=O)Oc2ccc(C=NNC(=O)c3ccc(F)cc3)cc2OC)cc1  IC50 (enzyme activity; Ellman): 0.0614 µM
COc1ccccc1C=NNC(=O)c1cc(-c2cn(C)c3ccccc23)on1  IC50 (enzyme activity): 34.2 µM
COc1ccc(S(=O)(=O)Oc2ccccc2C=NNC(=O)c2ccc(F)cc2)cc1  IC50 (enzyme activity; Ellman): 0.107 µM
COC(=O)c1cc(N(C)C(=O)c2ccn3ncc(-c4ccc(C(=O)O)cc4)c3c2)ccc1Cl  IC50 (cell-free assay): > 30 µM
Cn1cc(-c2cc(C(=O)NN=Cc3cccc(Br)c3)no2)c2ccccc21  IC50 (enzyme activity): > 100 µM
O=[N+]([O-])c1c[nH]c(-c2n[nH]c(=S)n2/N=C/c2ccc(Oc3ccccc3)cc2)c1  IC50 (enzyme activity; Ellman): 19.3 µM
C#CCN(C)CCCCCOCc1ccc(CN(C)c2c3c(nc4ccccc24)CCCC3)cc1  IC50 (enzyme activity; Ellman): 4.84 µM
COc1ccccc1C(=O)NCCN1CCCCC1  IC50 (enzyme activity; Ellman): 4.7 µM
O=[N+]([O-])c1c[nH]c(-c2n[nH]c(=S)n2/N=C/c2ccc(F)cc2)c1  IC50 (enzyme activity; Ellman): 8.2 µM
Cn1cc(-c2cc(C(=O)NN=Cc3ccccc3F)no2)c2ccccc21  IC50 (enzyme activity): > 100 µM
COc1ccc(C(=O)NCCN2CCCCC2)cc1  IC50 (enzyme activity; Ellman): 5.6 µM
O=[N+]([O-])c1c[nH]c(-c2n[nH]c(=S)n2/N=C/c2ccc(F)c([N+](=O)[O-])c2)c1  IC50 (enzyme activity; Ellman): 15.5 µM
